core dimer inh: HCV core protein dimerization inhibition | TR-FRET GST/Flag-core106 dimerization, 1536-well | inhibition, % at 5 µM | 300,000 compounds, 0.33% hits | AID 1899;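 active = inhibition above the mean of all tested compounds plus 3 SD, set per screening campaign, cut at about 45% in these data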
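Assay system: Tagged HCV core106 pair (GST and Flag) | Buffer or medium: KF-containing HEPES buffer, pH 7.45, DTT, CHAPS, BSA | Also added: Eu donor and XL665 acceptor anti-tag antibodies | Dosing: One concentration, 5 µM, in 0.5% DMSO | Timing: 4 h at 22.5 °C | Technique: TR-FRET 671 and 617 nm emission | Repeats: Singlicate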
DNA FID counter: displaces DNA intercalator in HCV helicase counter-screen; DNA fluorescent intercalator displacement, fluorescence; inhibition, % at 7.9 µM; 290,000 compounds, 0.17% hits; AID 1845; in the data active = inhibition above about 37%;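 also: 0% = vehicle and 100% = reference compound; higher means more ethidium bromide displaced from hairpin DNA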
MEX-5 binding: C. elegans MEX-5 TCR-2 RNA binding activity; Q9XUB2; MEX-5/FITC-TCR2 RNA binding, fluorescence polarization; active compounds read low; activity score (negative = inhibition of binding), % at 10 µM; 300,000 compounds, 0.38% hits; AID 1832;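 active = inhibition past about -25% in most replicates, and total fluorescence under double the plate's negative control median, limit read from the data; inconclusive = replicates evenly split on the limit, or fluorescence at least double controls; inactive = too little inhibition in most replicates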;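 also: 0% = DMSO and -100% = 5 µM competing unlabeled TCR2 RNA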
CendR NRP1 mod: NRP-1/CendR interaction modulation. O14786. FAM-RPARPAR peptide binding to NRP-1, fluorescence polarization. inhibition, % at 25 µM. 360,000 compounds, 0.85% hits. AID 602438;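 active = inhibition or corrected inhibition above about 18%, plus a signal ratio from 0.5 to 1.5, limit read from the data, passing the limit was not always enough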
Target sequence (O14786 whole entry, looked up): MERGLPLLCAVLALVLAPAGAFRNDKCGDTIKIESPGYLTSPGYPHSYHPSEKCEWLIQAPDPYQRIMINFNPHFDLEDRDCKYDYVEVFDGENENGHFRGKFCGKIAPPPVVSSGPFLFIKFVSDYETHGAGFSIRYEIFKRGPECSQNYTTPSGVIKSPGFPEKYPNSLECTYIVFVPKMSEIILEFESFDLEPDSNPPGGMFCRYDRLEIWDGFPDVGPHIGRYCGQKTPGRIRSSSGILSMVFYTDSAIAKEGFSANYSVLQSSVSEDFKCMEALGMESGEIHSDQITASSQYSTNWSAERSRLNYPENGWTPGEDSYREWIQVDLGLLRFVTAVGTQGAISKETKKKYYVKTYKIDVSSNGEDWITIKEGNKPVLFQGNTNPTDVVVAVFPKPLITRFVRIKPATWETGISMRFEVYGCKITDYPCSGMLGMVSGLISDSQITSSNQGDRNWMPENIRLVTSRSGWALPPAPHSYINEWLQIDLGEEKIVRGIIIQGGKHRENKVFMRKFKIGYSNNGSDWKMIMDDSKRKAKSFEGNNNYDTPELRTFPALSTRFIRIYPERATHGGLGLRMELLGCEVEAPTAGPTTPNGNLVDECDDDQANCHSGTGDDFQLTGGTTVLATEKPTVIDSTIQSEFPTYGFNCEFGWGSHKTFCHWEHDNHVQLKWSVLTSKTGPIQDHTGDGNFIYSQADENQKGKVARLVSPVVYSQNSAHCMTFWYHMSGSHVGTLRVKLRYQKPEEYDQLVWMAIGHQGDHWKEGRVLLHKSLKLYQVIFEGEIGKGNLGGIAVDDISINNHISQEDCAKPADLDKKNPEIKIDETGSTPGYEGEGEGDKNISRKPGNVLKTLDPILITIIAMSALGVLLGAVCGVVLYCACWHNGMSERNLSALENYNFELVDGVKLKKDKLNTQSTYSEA
* hit, by the source's call; ? = inconclusive; nt = no result shown. In the library only some 1.5% were active in any assay of this set; here they are far more common.

SMILES | core dimer inh | DNA FID counter | MEX-5 binding | CendR NRP1 mod
Cc1nnc(NC(=O)C2CCN(S(=O)(=O)c3cc([N+](=O)[O-])ccc3Cl)CC2)o1 | nt | nt | nt | 5
N#CCS(=O)(=O)c1ccccc1 | 3 | -3 | 1 | 24*
O=C(Nc1nnc(C2CC2)s1)c1cccs1 | -8 | -10 | -2 | 25*
Cc1cc2nc(C(C)(C)C)c(Cc3cccc(F)c3)n2c(C)c1Br | nt | nt | nt | 6
CCc1nn2c(=O)cc(COc3ccc(/C=C4\C(=N)N5N=C(C)SC5=NC4=O)cc3)nc2s1 | 47* | -12 | -3 | -18
CCOC(=O)c1c2ccc(OCC(=O)N/N=C/c3ccc(C)cc3)cc2n2ccccc12 | 9 | 0 | -29* | -10
CN1CCN(c2ccc(CNC(=O)C3(C)Cc4c(-c5ccc(C(N)=O)cc5)ccnc4O3)cc2)CC1 (stereo unspecified) | nt | nt | nt | -7
Cc1nnc2sc(COc3ccccc3)nn2c1=O | 15 | -7 | 1 | -8
COc1ccnc(Oc2ccccc2)c1C(=O)N/C=N/OCc1ccccc1 | 1 | -14 | -1 | -2
CC1CCc2nn(CC(=O)NCCN3CCCCC3C)cc2C1 (stereo unspecified) | -2 | 5 | -35* | -1
COc1cc2c(cc1OC)C1(NCC2)C(=O)Nc2ccccc21 (stereo unspecified) | 1 | -2 | -6 | -2
COc1ccccc1N(C)S(=O)(=O)c1ccc(C(=O)Nc2cccc(Br)c2)cc1 | nt | nt | nt | 27*
COc1ccc2c3c([nH]c2c1)C1CC2C(CC(O)C(OC)C2C(=O)O)CN1CC3 (stereo unspecified) | -2 | 0 | -35* | -8
CC1(C)C(=O)Nc2ccccc2N1C(=O)COc1ccccc1C#N | nt | nt | nt | 18
COc1ccc(/C(O)=C2/C(=O)C(=O)N(CCCC(=O)O)C2c2ccc(OC)c(OC)c2)cc1 (stereo unspecified) | 1 | 0 | -1 | -6
CCOC(=O)N1CCN(C(=O)c2cc3n(n2)C(C(F)(F)F)CC(c2ccc4c(c2)OCO4)N3)CC1 (stereo unspecified) | 10 | -44 | 1 | 22*
Cc1ccc(S(=O)(=O)N2C[C@H]3[C@H]4C(=O)N(c5ccccc5)C(=O)[C@H]4C[C@H](OC(=O)NCc4ccccc4F)[C@@]3(O)C2)cc1 | nt | nt | nt | 4
O=C(NNC(=O)c1cccc2ccccc12)c1ccc(Cl)cc1Cl | nt | nt | nt | 5
Cc1cc2n(n1)C(c1sccc1C)Nc1ccccc1-2 (stereo unspecified) | -2 | 0 | 1 | -2
CN(C)c1ccc(N=Cc2nc(-c3ccccc3)oc2OC(=O)c2cccc(Br)c2)cc1 | -11 | -18 | -43* | 131
Cn1nc2c(c1C(=O)N1CCCC(C(=O)c3cc(F)ccc3F)C1)CCCC2 (stereo unspecified) | 2 | -32 | 0 | 53*
OC[C@@H]1CN(Cc2ccccc2)C[C@H](n2cnc3c(N4CCN(c5ccccc5)CC4)ncnc32)O1 | nt | nt | nt | 3
COc1ccc(/C=N/NC(=O)c2nn(-c3ccc(C)c(C)c3)c(=O)c3ccccc23)cc1 | 56* | -9 | 1 | 7
COC(=O)c1ccccc1NS(=O)(=O)c1ccc2c(c1)oc(=O)n2C | -5 | -6 | 3 | 1
COc1ccc(/C=C/C(=O)Nc2ccccc2F)cc1S(=O)(=O)N1CCOCC1 | nt | nt | nt | 0
SMILES | core dimer inh | DNA FID counter | MEX-5 binding | CendR NRP1 mod
COCCCNc1c2c(nc3ccccc13)CCC2 | nt | nt | nt | -6
O=C(O)CCCCCn1c(SCC(=O)c2ccc(O)c(O)c2)nc2ccsc2c1=O | -6 | -33 | -27* | -148
COC(=O)COc1ccc(S(=O)(=O)N2CCN(c3ccc(OC)cc3)CC2)cc1 | 0 | -12 | 1 | 24*
CC1(c2nnc(-c3ccccc3)o2)CC(c2cccc(Cl)c2)=NO1 (stereo unspecified) | -2 | nt | -3 | 4
O=C(CSc1nnc(CN2CCOCC2)n1-c1ccc(Cl)cc1)Nc1cc(Cl)ccc1O | 7 | -16 | -3 | 21*
COC(=O)COc1ccc(S(=O)(=O)N2CCN(c3ccc(F)cc3)CC2)cc1 | -3 | -8 | 3 | -10
Fc1cnc(N2CCOCC2)nc1N1CCc2ccccc21 | 0 | -14 | 1 | 11
CCOc1cccc(=O)c2c(C)n(Cc3ccccc3)c(C)c12 | 50* | -3 | 0 | -2
COc1cc2c(cc1OC)C(=O)CCC2 | nt | nt | nt | 7
CC1(C(=O)NS(=O)(=O)c2ccc(Cl)cc2)CCN1C(=O)c1ccccc1 (stereo unspecified) | nt | nt | nt | 1
CC1(C(=O)NC2CCN(Cc3ccccc3)CC2)CCN1Cc1ccc2ccccc2c1 (stereo unspecified) | nt | nt | nt | 2
CC1=C(C#N)c2nc(N)c(C#N)c(C)c2/C1=C\c1ccc(-c2ccccc2C(=O)O)o1 | nt | -18 | -52* | 12
Cc1cccc(C)c1NC(=O)C1C(c2ccccc2)=Nc2ccccc2N1C(=O)c1cnccn1 (stereo unspecified) | nt | nt | nt | -14
CC(C)(C)c1ccc(S(=O)(=O)NC(=O)C2(C)CCN2C(=O)CC2CCCCC2)cc1 (stereo unspecified) | nt | nt | nt | 1
COC(=O)c1ccc(NC(=O)Nc2ccc(F)cc2)cc1 | -2 | -4 | -2 | 26*
CN(CC(=O)Nc1ccc(F)cc1)C(=O)COC(=O)c1nc(Cl)ccc1Cl | nt | nt | nt | 0
CC1=C(C(=O)N2CCOCC2)CC(CC(=O)NC2CCCC2)C(=O)N1Cc1ccc(F)cc1 (stereo unspecified) | nt | nt | nt | -16
Cn1c(=O)c(-c2cc(=O)[nH][nH]2)c(O)c2ccccc21 | -1 | -17 | -30* | 10
COc1ccc(C)cc1S(=O)(=O)N1CCCC(N2CCN(c3ccccc3)CC2)C1 (stereo unspecified) | nt | nt | nt | 2
Cc1c2ccccc2nc2c(F)c(NCCO)c(F)c(F)c12 | 25 | -14 | -31* | 130
CC1=C(C(=O)OCC2CCCO2)C(c2ccc(O)cc2)NC(=O)N1 (stereo unspecified) | -1 | 1 | -2 | -1
Cc1ccccc1S(=O)(=O)/N=C(/c1ccccc1)N1CCOCC1 | 2 | -6 | 0 | 15
COc1cc(CNCCO)cc(Cl)c1OCc1ccc(Cl)cc1Cl | -16 | 43* | 1 | 2
CC(C)C1(C2CCCC2)NC(=O)NC1=O (stereo unspecified) | nt | nt | nt | 2
c1ccc(OCc2nn3c(-c4n[nH]c5c4CCC5)nnc3s2)cc1 | 47* | nt | 2 | 4
SMILES | core dimer inh | DNA FID counter | MEX-5 binding | CendR NRP1 mod
CCCn1c(/C=C/c2ccco2)nc2ccccc21 | 51* | -35 | 2 | -48
Cc1n[nH]c(=O)n1-c1ccc(C(C)(C)C)cc1 | 0 | -1 | 2 | 21*
CCOC(=O)C(Cc1ccc(NC(=O)/C(=C/c2ccccc2)NC(=O)c2ccccc2)cc1)N1C(=O)c2ccccc2C1=O (stereo unspecified) | 58* | -21 | 0 | 3
C#CCOCCOCCOCCNc1nc(N2CCN(C(=O)C(Cc3ccc(O)cc3)n3cc(C(N)C(C)CC)nn3)CC2)nc(N2CCN(C(=O)C(Cc3ccc(O)cc3)n3cc(C(N)C(C)CC)nn3)CC2)n1 (stereo unspecified) | -6 | 40* | 0 | 9
CC[C@]12c3[nH]c4ccc(Cl)cc4c3CCN1C(=O)[C@@H](CC(=O)NCCc1ccccn1)C[C@@H]2C(=O)N1CCN(C(=O)c2ccco2)CC1 | nt | nt | nt | -2
CC(=O)Nc1cc(-c2ccc(S(C)(=O)=O)cc2)cn2c(-c3ccc(F)c(Cl)c3)cnc12 | nt | nt | nt | -3
Cc1ccc(S(=O)(=O)N2C[C@H]3[C@H]4C(=O)N(c5ccccc5)C(=O)[C@H]4CC(=O)[C@H]3[C@@H]2c2ccccc2F)cc1 | nt | nt | nt | 25*
